Calls of active or inactive are those of the source. The calls are words filed in the database; no cut-off is given here.
Columns and labels:
[1] = Induction of H2S generation assessed as Cmax at 150 uM incubated at 22 degC and pH 7.4 by fluorescence spectrophotometry; type: functional
Outline: (§1)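 Donor at 150 µM final, mixed with 200 µM sulfonyl-azide fluorescent probe in buffer/acetonitrile (1:9) at set pH. Cuvette held in a water bath at 22 °C or 37 °C, with fluorescence read three times at intervals. H2S was quantified from a Na2S standard curve (0–200 µM, probe 200 µM).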

[2] = Induction of H2S generation assessed as half life at 150 uM incubated at 22 degC and pH 1.2 by fluorescence spectrophotometry; type: functional; outline: as §1
[3] = Induction of H2S generation assessed as half life at 150 uM incubated at 22 degC and pH 5 by fluorescence spectrophotometry; type: functional; outline: as §1
[4] = Induction of H2S generation assessed as half life at 150 uM incubated at 37 degC and pH 8 by fluorescence spectrophotometry; type: functional; outline: as §1
[5] = system: WI-38; experiment: Cytotoxicity in human W138 cells assessed as growth inhibition incubated for 24 hrs by MTT assay; type: cell-based; details: WI-38, 24 h
Outline: (§2)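 Cells were grown in RPMI 1640 with 10% FBS at 37 °C and 10% CO2, seeded at 6×10^3 cells/well. Exposure was 24 h, with viability by MTT, in triplicate cultures. IC50 was reported as mean ± SD.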

[6] = Induction of H2S generation assessed as half life at 150 uM incubated at 22 degC and pH 8 by fluorescence spectrophotometry; type: functional; outline: as §1
[7] = Induction of H2S generation assessed as Cmax at 150 uM incubated at 37 degC and pH 5 by fluorescence spectrophotometry; type: functional; outline: as §1
[8] = Induction of H2S generation assessed as Cmax at 150 uM incubated at 37 degC and pH 1.2 by fluorescence spectrophotometry; type: functional; outline: as §1
[9] = system: HeLa; experiment: Cytotoxicity in human HeLa cells assessed as growth inhibition incubated for 24 hrs by MTT assay; type: functional, cell-based; outline: as §2
[10] = Induction of H2S generation assessed as Cmax at 150 uM incubated at 22 degC and pH 8 by fluorescence spectrophotometry; type: functional; outline: as §1
[11] = Induction of H2S generation assessed as half life at 150 uM incubated at 37 degC and pH 1.2 by fluorescence spectrophotometry; type: functional; outline: as §1
[12] = Induction of H2S generation assessed as half life at 150 uM incubated at 37 degC and pH 5 by fluorescence spectrophotometry; type: functional; outline: as §1
[13] = Induction of H2S generation assessed as half life at 150 uM incubated at 22 degC and pH 7.4 by fluorescence spectrophotometry; type: functional; outline: as §1
[14] = Induction of H2S generation assessed as Cmax at 150 uM incubated at 22 degC and pH 5 by fluorescence spectrophotometry; type: functional; outline: as §1
[15] = Induction of H2S generation assessed as Cmax Induction of H2S generation assessed as Cmax at 150 uM incubated at 37 degC and pH 7.4 by fluorescence spectrophotometry; type: functional; outline: as §1
[16] = system: A549; experiment: Cytotoxicity in human A549 cells assessed as growth inhibition incubated for 24 hrs by MTT assay; type: functional, cell-based; details: A549, 24 h; outline: as §2
[17] = Induction of H2S generation assessed as Cmax Induction of H2S generation assessed as Cmax at 150 uM incubated at 37 degC and pH 8 by fluorescence spectrophotometry; type: functional; outline: as §1
[18] = Induction of H2S generation assessed as Cmax at 150 uM incubated at 22 degC and pH 1.2 by fluorescence spectrophotometry; type: functional; outline: as §1
[19] = system: MCF7; experiment: Cytotoxicity in human MCF-7 cells assessed as growth inhibition incubated for 24 hrs by MTT assay; type: functional, cell-based; details: MCF7, 24 h; outline: as §2
[20] = system: HT-29; experiment: Cytotoxicity in human HT-29 cells assessed as growth inhibition incubated for 24 hrs by MTT assay; type: functional, cell-based; details: HT-29, 24 h; outline: as §2
[21] = system: HepG2; experiment: Cytotoxicity in human HePG2 cells assessed as growth inhibition incubated for 24 hrs by MTT assay; type: functional, cell-based; details: HepG2, 24 h; outline: as §2
[22] = Induction of H2S generation assessed as half life at 150 uM incubated at 37 degC and pH 7.4 by fluorescence spectrophotometry; type: functional; outline: as §1
[23] = Kinetic Solubility of compound; type: physicochemical
[24] = Cytotoxicity against rat H9C2 cells assessed as cell viability at 100 uM measured after 24 hrs by MTT assay; type: cell-based; details: read-out: Activity
[25] = Solubility of compound in water; type: physicochemical; details: buffer
[26] = Cytotoxicity against mouse RAW264.7 cells assessed as cell viability at 20 to 100 microM after 24 hrs by MTT assay; type: cell-based; details: dose 20-100 µM, read-out: Activity
Outline: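 RAW264.7 macrophages in high-glucose DMEM with 10% heat-inactivated FBS, 37 °C, 5% CO2. LPS 1 µg/mL with or without compound (20 and 100 µM) for 24 h. Then MTT 4 h, formazan dissolved in DMSO, A570, expressed as % of control.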

[27] = system: RAW264.7; experiment: Anti-inflammatory activity in mouse RAW264.7 cells assessed as inhibition of LPS-induced IL-10 production at 20 uM preincubated for 4 hr followed by LPS addition and measured after 24 hrs; type: functional, cell-based
Outline: (§3)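 RAW264.7 cells given LPS 1 µg/mL with compound for 24 h, then lysed in RIPA and centrifuged. Protein was set to 0.1 mg/mL by BCA and mouse cytokine levels measured by sandwich ELISA kit. Four parallel groups, mean ± SD.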

[28] = system: RAW264.7; experiment: Anti-inflammatory activity in mouse RAW264.7 cells assessed as inhibition of LPS-induced NO production preincubated for 4 hr followed by LPS addition and measured after 24 hrs relative to control; type: functional, cell-based; details: dose 100.0 µM, time 28.0 hrs
Outline: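 RAW264.7 cells exposed to LPS 1 µg/mL with compound (20 and 100 µM) for 24 h. Nitrite in medium measured by Griess reagent, […], against a sodium nitrite standard curve (0–100 µM). Four parallel groups, mean ± SD.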

[29] = system: RAW264.7; experiment: Anti-inflammatory activity in mouse RAW264.7 cells assessed as inhibition of LPS-induced TNFalpha production at 20 uM preincubated for 4 hr followed by LPS addition and measured after 24 hrs relative to control; type: functional, cell-based; outline: as §3

SMILES | Cmax [1] | T1/2 [2] | T1/2 [3] | T1/2 [4] | IC50 [5] | T1/2 [6] | Cmax [7] | Cmax [8] | IC50 [9] | Cmax [10] | T1/2 [11] | T1/2 [12] | T1/2 [13] | Cmax [15] | IC50 [16] | Cmax [17] | Cmax [18] | IC50 [19] | IC50 [20] | IC50 [21] | further results
S=P1(c2ccccc2)NCCO1 (stereo not drawn) | 29.9 µM | 33.8 min | 32.7 min | 33.6 min | 759 µM | 31.3 min | 37 µM | 35.6 µM | 930 µM | 29.7 µM | 31.9 min | 32.6 min | 31.9 min | 31.1 µM | 622 µM | 35.4 µM | 30 µM | 798 µM | 539 µM | 775 µM | Cmax [14]: 29.9 µM; T1/2 [22]: 32.2 min
S=P1(c2ccccc2)OCCCO1 | 24.4 µM | 33.5 min | 35.8 min | 35.8 min | 653 µM | 33 min | 37.4 µM | 38.4 µM | 1280 µM | 25.7 µM | 34.2 min | 34.7 min | 34.6 min | 27.2 µM | 569 µM | 35.7 µM | 24.8 µM | 853 µM | 991 µM | 612 µM | Cmax [14]: 25.7 µM; T1/2 [22]: 33 min
O=C([O-])CNP([O-])(=S)c1ccccc1.[Li+].[Li+] (stereo not drawn) | 99.5 µM | 2.94 min | 3.19 min | 5.57 min | 508 µM | 6.44 min | 103 µM | 103 µM | 913 µM | 99.4 µM | 2.17 min | 2.41 min | 4.93 min | 102 µM | 378 µM | 101 µM | 101 µM | 876 µM | 912 µM | 771 µM | Kinetic_solubility [23]: Soluble; viability at 24 h, 100 µM [24]: > 90%; solubility [25]: Soluble; viability at 24 h [26]: 70%; Activity [27]: Active; Activity [28]: Dose-dependent effect; Activity [29]: Active; T1/2 [22]: 3.66 min
O=C(O)[C@H](Cc1ccccc1)NP(O)(=S)c1ccccc1 (stereo partly drawn) | 122 µM | 2.37 min | 2.71 min | 4.7 min | 690 µM | 4.58 min | 129 µM | 129 µM | 712 µM | 120 µM | 1.53 min | 2.33 min | 3.54 min | 128 µM | 237 µM | 127 µM | 122 µM | 663 µM | 542 µM | 671 µM | Cmax [14]: 121 µM; T1/2 [22]: 2.61 min
O=C(O)[C@@H]1CCCN1P(O)(=S)c1ccccc1 (stereo partly drawn) | 4 µM | 10.9 min | 10.6 min | 9.83 min | 872 µM | 10.8 min | 4.2 µM | 4.2 µM | 839 µM | 4.1 µM | 10.4 min | 9.15 min | 9.27 min | 4.2 µM | 519 µM | 4.3 µM | 4 µM | 874 µM | 932 µM | 816 µM | Cmax [14]: 4.2 µM; T1/2 [22]: 9.92 min
S=P1(c2ccccc2)OCCO1 | 27.7 µM | 25.4 min | 25.1 min | 25 min | 381 µM | 26.5 min | 35.7 µM | 35.7 µM | 679 µM | 27.5 µM | 25.8 min | 27.9 min | 26.6 min | 29.1 µM | 679 µM | 35.7 µM | 28.4 µM | 748 µM | 882 µM | 804 µM | Cmax [14]: 27.9 µM; T1/2 [22]: 25.9 min

— ChEMBL document CHEMBL4665656, “Toxicity, bioactivity, release of HS in vivo and pharmaco-kinetics of HS-donors with thiophosphamide structure” (Eur J Med Chem, 2019)
